Compound activity deposited in PubChem BioAssay by several laboratories.
M1 ag: M1 muscarinic receptor agonists, primary screen, CHO-M1 cells, Fluo-4 calcium, agonist mode | Muscarinic acetylcholine receptor M1 | Fluo-4 calcium fluorescence; stronger effect = higher value | B-score at 10 µM | 64,000 tested, 3% active | AID 626, 2007;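 active = fluorescence rise, raw or as B-score row- and column-corrected plate score, outside the 99.7% band of its plate's samples, either direction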
S1P3 agonist: human S1P3 receptor agonists, primary screen, cell-based, primary and confirmation, NFAT-BLA reporter | Sphingosine 1-phosphate receptor 3 (Homo sapiens), Q99500 | S1P3 NFAT-BLA reporter cells, agonism, FRET ratio; relative to 1 µM S1P, basal subtracted | activation, % at 4.5 µM | 60,000 tested, 0.1% active | AID 373, 2006;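 active = activation above the screen-wide mean plus 3 SD, cut at about 4.5% in these data, passing the limit was not always enough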
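Benchmarks: high control 1 µM S1P / System: stable CHO line with human S1P3, Gα16, NFAT-BLA reporter / Dosing: single compound concentration, 4.5 µM final / Timing: 4 h compound at 37 °C, 2 h substrate at RT / Measured by: FRET β-lactamase substrate fluorescence, excitation 405 nm, 460/535 nm emission ratio, background-subtracted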
D1 allo mod: D1 CRE-luciferase signal change, two-sided – cell-based, HEK293 D1, dopamine EC30, D1 allosteric modulator project, primary screen; dopamine EC30 potentiation; actives deviate in either direction; AID 641, 2007; B-score at 10 µM; 58,000 tested, 5.9% active; D(1A) dopamine receptor (Homo sapiens), P21728;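 active = luminescence count or its row- and column-corrected plate score outside the 99.7% band of the plate's sample wells, on either side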
TNAP act DEA: human TNAP enzyme activators, primary screen, biochemical, luminescent, intermediate phosphate acceptor level | 64,000 tested, under 10 active | activation factor at 20 µM | purified TNAP, CDP-star luminescence, 100 mM DEA, 30 min; stronger effect = higher value; scale: 0 levamisole-inhibited, 1 vehicle-only enzyme | AID 813, 2007 | Alkaline phosphatase, tissue-nonspecific isozyme (Homo sapiens), P05186;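 active = activation factor of at least 2 at 20 µM, relative to controls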
M1 antag: antagonists of rat M1 muscarinic receptor; B-score at 10 µM; 64,000 tested, 3.4% active; AID 628, 2007; Muscarinic acetylcholine receptor M1 (Rattus norvegicus), P08482; CHO-M1 cells, Fluo-4 calcium, ACh EC80 antagonist mode; stronger effect = lower value;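 active = calcium fluorescence response, raw or row-and-column corrected B-score, differing from the plate sample mean either way at a set confidence level, mostly lower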
S1P1 ag-PAM: S1P1 agonists and agonism potentiators, primary screen, cell-based, primary and confirmation screens, CRE-bla reporter; activation, % at 9.5 µM; Sphingosine 1-phosphate receptor 1 (Homo sapiens), P21453; S1P1 CRE-bla cells, forskolin, beta-lactamase FRET, potentiator mode; S1P1 agonist co-added at EC20, 2 nM; 100% = saturating reference agonist, 0% = basal; 56,000 tested, 0.57% active;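 active = activation above a cutoff set at the mean activation of all tested compounds plus 3 SD, cut at about 54% in these data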;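 note: forskolin at 4 µM as EC80 and the EC20 agonist is SEW2871; 100% = SEW2871 at its EC100 plus forskolin at EC80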
Target sequence (P21453 whole entry, looked up): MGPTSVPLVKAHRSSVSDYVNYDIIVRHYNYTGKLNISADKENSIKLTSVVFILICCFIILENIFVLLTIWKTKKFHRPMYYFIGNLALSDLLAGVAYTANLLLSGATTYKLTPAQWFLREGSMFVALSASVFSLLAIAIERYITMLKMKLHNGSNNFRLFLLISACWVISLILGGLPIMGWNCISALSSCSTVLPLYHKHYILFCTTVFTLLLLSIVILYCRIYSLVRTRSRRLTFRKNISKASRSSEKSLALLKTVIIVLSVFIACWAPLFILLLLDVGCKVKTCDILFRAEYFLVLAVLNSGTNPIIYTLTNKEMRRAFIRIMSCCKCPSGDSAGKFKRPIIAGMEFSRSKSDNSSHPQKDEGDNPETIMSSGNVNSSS
M1 agonist conf: rat M1 muscarinic receptor agonists, confirmation, CHO-M1 cells, Fluo-4 calcium, duplicate retest. shares compounds with M1 ag. Fluo-4 calcium fluorescence, agonist mode; actives lie on both sides. fluorescence change (max-min) at 10 µM. 1,700 tested, 19% active. AID 1488, 2009;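 active = fluorescence change differs from the solvent-only DMSO control mean at a set confidence level in both duplicate runs; inconclusive = differs from solvent-only control mean in just one of two runs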;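 note: an EC20 dose of acetylcholine follows compound addition during the same imaging run; raw fluorescence intensity difference in instrument units with no normalization to controls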
M4 agonist ctr: agonist activity at rat M4 receptor, confirmation, counter-screen for M1 allosteric modulator project, cell-based, agonist mode. shares compounds with M1 ag. CHO M4/Gqi5 cells, Fluo-4 calcium fluorescence; actives lie on both sides. fluorescence change (max-min) at 10 µM. 1,700 tested, 9% active;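 active = fluorescence change differing from the plate's solvent-only control wells at 99.7% confidence in both duplicates, whether higher or lower; inconclusive = differs from solvent controls in only one of two duplicates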
* hit, by the source's call; ? = inconclusive; . = no result shown. Only some compounds are listed: those with a hit (about 11% of all), similar ones and a draw of the others.

SMILES	M1 ag	S1P3 agonist	D1 allo mod	TNAP act DEA	M1 antag	S1P1 ag-PAM	M1 agonist conf	M4 agonist ctr
COc1ccccc1-n1nc(C(=O)O)c2ccccc2c1=O	6.6*	-1	-0.21	1	-0.049	-3	?	-30
CCC(=NCCN1CCNCC1)C1=C(O)CC(C)(C)CC1=O	-0.091	-1	0.0021	1	-0.22	7	.	.
N#Cc1cnc2sc3ccccc3n2c1=N	-2.4*	.	1.2	1	-0.1	.	36	-10
COc1ccc(C2C(C(C)=O)=C(C)N=c3s/c(=C/c4ccc5c(c4)OCO5)c(=O)n32)cc1 (stereo not given)	3.9*	.	0.66	0.8	-0.39	.	40	36
Cc1ccc(S(=O)(=O)N2CCN(C(=O)c3cc(=O)[nH]c4ccccc34)CC2)c(C)c1	4.7*	1	1.8	0.9	-0.01	-7	-28	-50
C=CCN1C(c2ccc(OCC)cc2)=CS/C1=C(\C#N)c1nnc2n1CCCCC2	6.6*	0	-0.49	0.9	-0.61	-7	-3.7	-24
Cc1ccc(-n2c(C)nc3c(cnn3-c3ccc(F)cc3)c2=O)cc1C	3.5*	-2	0.75	0.9	-1.2	8	-15	?
Cc1cccc(OCCCCCn2ccnc2)c1	4.5*	-2	-0.52	0.8	-0.48	-7	37	-45
CC(=O)N1CCc2cc(S(=O)(=O)Nc3cccc(C(F)(F)F)c3)ccc21	5.1*	.	-1.3	0.9	-0.98	.	-11	-34
NC(=O)Cn1nnc(-c2ccc(C(F)(F)F)cc2)n1	-1.9	-1	0.69	1	0.53	.	.	.
COC(=O)C1=C(C)Nc2ncnn2C1c1ccc(C)o1 (stereo not given)	8.3*	0	-0.096	0.9	0.96	-5	-31	-44
CCN(C(=O)c1coc(=O)c2ccccc12)c1cc(OC)ccc1OC	.	0	0.37	0.8	.	-28	.	.
COc1ccccc1N1CCN(C(=O)CSc2ncccc2-c2nc3ccccc3[nH]2)CC1	13*	.	-0.82	0.9	-0.56	.	?	-62
COc1ccc(-c2nc(N)nc(C)c2Oc2ccccc2Br)c(O)c1	-1.6	-2	0.021	0.9	-2.1	17	.	.
CN(C)C=Nc1c(Br)cc(Br)c2nonc12	61*	-1	0.69	1	-1.9	36	278*	617*
CC(C)CNC(=O)c1cccc(NC(=O)C2CCCO2)c1 (stereo not given)	.	0	-0.73	0.9	.	-16	.	.
C=CCN(CC=C)C(=O)C1CCC(C(=O)N(CC=C)CC=C)CC1 (stereo not given)	-0.52	0	-0.016	1	-0.94	6	.	.
CCOC(=O)C1CCCN(CC(=O)NC2=Nc3ccccc3N=C(C)C2c2ccccc2)C1 (stereo not given)	7.4*	-1	-1.8	1	0.41	-5	-31*	-50
CC(C)OCCCn1c(=NC(=O)c2ccncc2)c(C#N)cc2c(=O)n3ccccc3nc21	25*	2	0.34	0.9	-1.6	-61	219*	?
